In PubChem BioAssay AID504654 (Molecular Libraries Program, Specialized Chemistry Center, …, 2011):
Activity calls are given as the source filed them.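 The calls were made as follows: active = IC50 of at least 20 µM; inactive = IC50 below 20 µM.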

Each compound was assayed against HeLa ODD-luciferase turnover, degradation rate luminescence (assay: inhibitors of ODD-luciferase turnover, p97-independent, SAR follow-up, counter-screen for p97 inhibitor project, cell-based, HeLa, luminescence (AID 504654)).
In short: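 Assay system: human HeLa line with stable ODD-luciferase reporter. Timing: 1 h MG132 block, 70/90/120/150 min chase. Signal: luminescence after luciferin substrate addition.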

| IC50 | Compound |
| --- | --- |
| inactive | COc1cccc2c(NCc3ccccc3)nc(Nc3nc4ccccc4n3C)nc12 |
| inactive | Cc1ccc(CNc2nc(NCc3ccccc3)c3ccccc3n2)cc1 |
| inactive | COc1cccc2c(NCc3ccccc3)nc(Nc3cccc(Cl)c3)nc12 |
| inactive | FC(F)(F)c1ccc(CNc2nc(NCc3ccccc3)c3ccccc3n2)cc1 |
| > 20 µM | COc1cccc2c(NCc3ccccc3)nc(-n3c(=O)oc4ccccc43)nc12 |
| inactive | Fc1cccc(CNc2nc(NCc3ccccc3)c3ccccc3n2)c1 |
| inactive | Brc1cccc(CNc2nc(NCc3ccccc3)c3ccccc3n2)c1 |
| inactive | COc1cccc2c(NCc3ccccc3)nc(NCc3cccs3)nc12 |
| inactive | COc1cccc2c(NCc3ccccc3)nc(NCc3ccccc3)nc12 |
| inactive | c1ccc(CNc2nc(N3CCOc4ccccc43)nc3ccsc23)cc1 |
